How the values were obtained:
[1] = melting temperature; fluorescence melt of hairpins on a sequencing array, two-state fit, raised by 9.35 °C to match UV melts; details: sodium 0.088 M
In short: (§1)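 On a sequenced MiSeq flow cell, library hairpins with annealed Cy3 and quencher oligos were imaged for Cy3 fluorescence in 2.5 °C steps up to 60 °C, in 50 mM Na-HEPES pH 8.0, 25 mM NaCl. Normalisation used pre-quench Cy3 and control constructs. Bootstrapped two-state fits gave melting temperature and folding enthalpy, combined by inverse variance across four replicates and with fitted temperatures raised by 9.35 °C to match UV melts.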

[2] = folding enthalpy; higher = less favourable; fluorescence melt of hairpins on a sequencing array, two-state fit; details: sodium 0.088 M
In short: as §1

Sequence	Tm [1]	folding enthalpy [2]
GATCAGCAGACTGATC ((((((....))))))	50.3 °C	-42.5 kcal/mol
GATCGTGTCGACGATC ((((((....))))))	60.3 °C	-33.9 kcal/mol
GTAGCCGAAAGGCACTAC ((((((....)))..)))	48.5 °C	-12.5 kcal/mol
GATCTTTCTAAAGATC ((((((....))))))	47.3 °C	-37.7 kcal/mol
GGTCAGGGAAACCTGACC (((((((....)))))))	67.2 °C	-36.6 kcal/mol
GCGTTAGAAATAACGC ((((((....))))))	57.6 °C	-37.8 kcal/mol
GGTAGACGAAAGTCGACC (((.(((....))).)))	58.1 °C	-39.1 kcal/mol
GTCGACGAAAGTCTCGAC ((((((....)))..)))	41.8 °C	-18.3 kcal/mol
GAACAGGGAAACCTGTTC (((((((....)))))))	59.4 °C	-37.8 kcal/mol
GCAGCGCGAAAGCTTTGC (((..((....))..)))	37.4 °C	-16.7 kcal/mol
GTAAGAGGAAACTCTCAC ((.((((....)))).))	26.3 °C	-14.8 kcal/mol
GATCGGATATCCGATC ((((((....))))))	58.3 °C	-42.9 kcal/mol
GTCCCGGGAAACCGGAAC ((.((((....)))).))	44.4 °C	-14.9 kcal/mol
GTTCGCGGAAACGCAAAC (((.(((....))).)))	43.7 °C	-20.8 kcal/mol
GATCAAGGTCTTGATC ((((((....))))))	48.6 °C	-37.5 kcal/mol
GCAGTAGGAAACTACTAC (.(((((....))))).)	32.2 °C	-17.2 kcal/mol
GTAATAGGAAACTGTTAC ((((.((....)).))))	36.4 °C	-24.9 kcal/mol
GATCCGACGAAAGTCATC (((..(((....))))))	25.9 °C	-9.01 kcal/mol
GTCAAAACGAAAGTTGAC (((..(((....))))))	40.5 °C	-24.4 kcal/mol
GAGTACGAAAGTACGCTC ((((((....)))..)))	53.9 °C	-16.3 kcal/mol
GATCTTTCGAAGATC ((((((...))))))	40.7 °C	-28.7 kcal/mol
GGAATGCGAAAGCATCC (((.(((....))))))	55.5 °C	-15.9 kcal/mol
GGTTGCGAAAGCAAACC ((((((....))).)))	61.8 °C	-20 kcal/mol

Sequence	Tm [1]	folding enthalpy [2]
GCGTGCGGAAACACACGC (((((.(....).)))))	58.5 °C	-40.2 kcal/mol
GTGTGTGGAAACACGTAC ((..(((....)))..))	38.7 °C	-11.8 kcal/mol
GATCTAGCTTAGATC ((((((...))))))	38.1 °C	-29.4 kcal/mol
GATCGGGGGGCCGATC ((((((....))))))	57.3 °C	-53.6 kcal/mol
GCTGATGGAAACGTCAGC (((((.(....).)))))	53.3 °C	-40.3 kcal/mol
GCTAAGCGAAAGCTGTGC ((..(((....)))..))	48.6 °C	-18.1 kcal/mol
GCGCACCGAAAGGTTCGC (((.(((....))).)))	61.4 °C	-40.3 kcal/mol
GATCGGACTCCGATC ((((((...))))))	55.2 °C	-33.8 kcal/mol
GCGCCGCGAAAGCCCCGC (((..((....))..)))	39 °C	-17.7 kcal/mol
GTCACTGGAAACAATGAC ((((.((....)).))))	35 °C	-21.6 kcal/mol
GAGGGCGAAAGCCGCTC ((((((....))).)))	54.5 °C	-13 kcal/mol
GCGGGCGGAAACGCCCAC (.(((((....))))).)	57.2 °C	-8.92 kcal/mol
CGAGAGAAATCTCG (((((....)))))	47.5 °C	-23.9 kcal/mol
GCTCAGCGAAAGCGGTGC ((.(.((....)).).))	55.2 °C	-17.8 kcal/mol
GCACTGCGAAAGCGCTGC (((..((....))..)))	42.6 °C	-20.6 kcal/mol
TACATGAAAATGTA (((((....)))))	32.1 °C	-12.7 kcal/mol
GATCTGCTTTCAGATC ((((((....))))))	49.1 °C	-40.1 kcal/mol
GTGTCAGGAAACCGACAC (((((.(....).)))))	49.2 °C	-42.6 kcal/mol
GGGTTACGAAAGTATCCC (((.(((....))).)))	51.4 °C	-43.4 kcal/mol
GCATGGCGAAAGCGCTGC (((..((....))..)))	51.6 °C	-18.6 kcal/mol
GAGGGGCGAAAGCCTCTC (((.(((....))).)))	58 °C	-23.3 kcal/mol
GGAAGGCGAAAGCCGTCC (((.(((....))).)))	58 °C	-15.5 kcal/mol
GCCCTAGAAATAGGGC ((((((....))))))	59.1 °C	-37.2 kcal/mol

Sequence	Tm [1]	folding enthalpy [2]
GCCAGCGAAAGCTTGGGC ((((((....)))..)))	52.5 °C	-26.7 kcal/mol
GGCAACGAAAGTTACGCC ((((((....)))..)))	44.4 °C	-24.2 kcal/mol
GTTAGTGCGAAAGCAAAC (((..(((....))))))	28.3 °C	-10.6 kcal/mol
GGTCGGGGAAACCCGGCC ((.((((....)))).))	66.2 °C	-42.7 kcal/mol
GCGCCGCGAAAGCGAAGC ((..(((....)))..))	64.8 °C	-32 kcal/mol
GGTGATGAAAATCACC ((((((....))))))	62.5 °C	-32.1 kcal/mol
GCCCCGCGAAAGCGATGC ((..(((....)))..))	34.2 °C	-11.7 kcal/mol
GGGCTTGCGAAAGCACCC (((..(((....))))))	45.6 °C	-15.8 kcal/mol
GCGGCGCGAAAGCGATGC ((..(((....)))..))	69.1 °C	-38.6 kcal/mol
GGCCCTGGAAACGGGGTC (.(((.(....).))).)	49 °C	-30.9 kcal/mol
GTAGGAGGAAACTTCTAC ((((.((....)).))))	37.4 °C	-27 kcal/mol
CGCATGCGGAAACGCGCG (((..(((....))))))	52.1 °C	-20.8 kcal/mol
GCCTCCTCGAAAGAGGGC (((..(((....))))))	43.9 °C	-9.35 kcal/mol
GGCCCCGAAAGGGTGGCC ((((((....)))..)))	61.6 °C	-22.7 kcal/mol
GATCTGGGCACAGATC ((((((....))))))	59.3 °C	-40 kcal/mol
GCGCGTTCGAAAGAACGC (((..(((....))))))	68 °C	-6.28 kcal/mol
GTGAGCGAAAGCTCTCAC ((((((....)))..)))	40.6 °C	-10 kcal/mol
GGTCGCGAAAGCGAGACC ((((((....)))..)))	51.6 °C	-13.5 kcal/mol
GGGATTCGAAAGAAACCC (((.(((....))).)))	50.6 °C	-48.4 kcal/mol
GAACACGGAAACGTATTC (((.(((....))).)))	33 °C	-22.6 kcal/mol
GTTTCAGAAATGAAAC ((((((....))))))	47.2 °C	-27.3 kcal/mol
GACGTGGGAAACCGCGTC ((((.((....)).))))	61.5 °C	-43.8 kcal/mol
GCCTTCGAAAGAATAGGC ((((((....)))..)))	44.8 °C	-28.8 kcal/mol
